Measured values: ChEMBL document CHEMBL1132176, “Novel A,B,E-ring-modified camptothecins displaying high lipophilicity and markedly improved human blood stabilities” (J Med Chem, 1999)
Values belong to the molecule of their own block, whether it stands above or below them.

Experiments:
[1] = Stability parameter for the compound at a concentration of 1 uM in red blood cells(RBC) after 3h; assay type: ADME, cell-based; conditions: read-out: Lactone
Summary of the method: (§1)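 Lactone-to-carboxylate hydrolysis followed by HPLC; drug at 1 μM incubated at 37 °C for 3 h in human whole blood, plasma, or PBS (pH 7.4) with or without physiologically relevant levels of HSA or albumin-free RBCs ((5 ± 1) × 10^6 cell/μL). Plasma continuously aerated with blood gas to hold pH 7.5 ± 0.1. Blood kept at 5 °C before start. Value is % lactone remaining.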

[2] = Stability parameter for the compound at a concentration of 1 uM in whole human blood after 3h; assay type: ADME; conditions: read-out: Lactone; summary of the method: as §1
[3] = Stability parameter for the compound in human blood after 3h; assay type: ADME; conditions: read-out: Lactone
[4] = Equilibrium association (binding) constant interacting with Unilamellar Vesicles of electroneutral DMPC in PBSbuffer at pH 7.4 and 37 C; assay type: ADME
Summary of the method: (§2)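 Fluorescence anisotropy titration of 1 μM drug (lactone form) with small unilamellar vesicles, in PBS at pH 7.4 and 37 °C. Anisotropy was read about 1 min after adding drug at each lipid concentration to limit lactone hydrolysis. Adsorption isotherms were constructed, and K was taken from the slopes of double-reciprocal plots, with 10% uncertainty.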

[5] = Equilibrium association (binding) constant interacting with Unilamellar Vesicles of negatively charged DMPG in PBS buffer at pH 7.4 and 37 C; assay type: ADME; summary of the method: as §2
[6] = Stability parameter for the compound at a concentration of 1 uM in human serum albumin(HSA) after 3h; assay type: ADME; conditions: read-out: Lactone; summary of the method: as §1
[7] = Stability parameter for the compound at a concentration of 1 uM in phosphate-buffered saline(PBS, pH 7.4) after 3h; assay type: physicochemical; conditions: read-out: Lactone; summary of the method: as §1
[8] = Stability parameter for the compound at a concentration of 1 uM in plasma after 3h; assay type: ADME, cell-free; conditions: read-out: Lactone; summary of the method: as §1
[9] = Stability parameter for the compound in mouse blood after 3h; assay type: ADME; conditions: read-out: Lactone
Summary of the method: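 Drug was incubated in mouse blood at pH 7.4 and 37 °C for 3 h. Blood was kept at 5 °C after drawing and before the start. The percent lactone remaining was measured by HPLC.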

Compound: CCC1(O)CC(=O)OCc2c1cc1n(c2=O)Cc2c-1nc1ccccc1c2[Si](C)(C)C(C)(C)C (stereo unspecified)
remaining at 3 h, 1 µM [1]: 92%
remaining at 3 h, 1 µM [2]: 86.6%
remaining at 3 h [3]: 87%
K DMPC [4]: 14000 M⁻¹
K DMPG [5]: 19000 M⁻¹
remaining at 3 h, 1 µM [6]: 88.1%
remaining at 3 h, 1 µM [7]: 84.9%
remaining at 3 h, 1 µM [8]: 85%
remaining at 3 h [9]: 80%

Compound: CCC1(O)CC(=O)OCc2c1cc1n(c2=O)Cc2c-1nc1ccc(O)cc1c2[Si](C)(C)C(C)(C)C (stereo unspecified)
remaining at 3 h, 1 µM [1]: 88.5%
remaining at 3 h, 1 µM [2]: 84.9%
remaining at 3 h [3]: 85%
K DMPC [4]: 8000 M⁻¹
K DMPG [5]: 4000 M⁻¹
remaining at 3 h, 1 µM [6]: 82.9%
remaining at 3 h, 1 µM [7]: 83.1%
remaining at 3 h, 1 µM [8]: 61.5%
remaining at 3 h [9]: 70%

Compound: CCC1(O)CC(=O)OCc2c1cc1n(c2=O)Cc2c-1nc1ccc(N)cc1c2[Si](C)(C)C(C)(C)C (stereo unspecified)
remaining at 3 h, 1 µM [1]: 85.5%
remaining at 3 h, 1 µM [2]: 85.2%
remaining at 3 h [3]: 85%
K DMPC [4]: 9000 M⁻¹
K DMPG [5]: 9000 M⁻¹
remaining at 3 h, 1 µM [6]: 86.8%
remaining at 3 h, 1 µM [7]: 83.7%
remaining at 3 h, 1 µM [8]: 71.1%
remaining at 3 h [9]: 61%

K DMPC [4]: 800 M⁻¹
K DMPG [5]: 80 M⁻¹
Compound: CCC(O)(CC(=O)O)c1cc2n(c(=O)c1CO)Cc1c-2nc2ccc(N)cc2c1[Si](C)(C)C(C)(C)C (stereo unspecified)

K DMPC [4]: 700 M⁻¹
K DMPG [5]: 100 M⁻¹
Compound: CCC(O)(CC(=O)O)c1cc2n(c(=O)c1CO)Cc1c-2nc2ccc(O)cc2c1[Si](C)(C)C(C)(C)C (stereo unspecified)

Compound: CCC1(O)CC(=O)OCc2c1cc1n(c2=O)Cc2c-1nc1ccc(N)cc1c2[Si](C)(C)C (stereo unspecified)
remaining at 3 h, 1 µM [1]: 84.8%
remaining at 3 h, 1 µM [2]: 56.4%
remaining at 3 h [3]: 56%
K DMPC [4]: 1400 M⁻¹
K DMPG [5]: 800 M⁻¹
remaining at 3 h, 1 µM [6]: 81.4%
remaining at 3 h, 1 µM [7]: 82.8%
remaining at 3 h, 1 µM [8]: 40.3%
remaining at 3 h [9]: 72%

Compound: CC[C@@]1(O)C(=O)OCc2c1cc1n(c2=O)Cc2cc3ccccc3nc2-1 [CAMPTOTHECIN]
remaining at 3 h [3]: 7%
K DMPC [4]: 100 M⁻¹
K DMPG [5]: 100 M⁻¹
remaining at 3 h [9]: 20%

K DMPC [4]: 10 M⁻¹
K DMPG [5]: 50 M⁻¹
Compound: CC[C@@]1(O)C(=O)OCc2c1cc1n(c2=O)Cc2cc3c(CN(C)C)c(O)ccc3nc2-1 [TOPOTECAN]
